Results as given in ChEMBL document CHEMBL1135646, “In vitro photodynamic properties of chalcogenopyrylium analogues of the thiopyrylium antitumor agent AA1” (J Med Chem, 2002).

Assays:
[1] = Distribution coefficient between octanol and phosphate buffer at pH6.0; type: physicochemical; conditions: pH 6
Summary of the method: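 Shake-flask partitioning between n-octanol and pH 6 phosphate buffer as the aqueous phase. Mixing for 3–5 min, then 1 h settling, with equilibration at 23 °C. Each phase is quantified by UV–visible spectrophotometry, and the result is reported as log P.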

[2] = compound evaluated for dark induced toxicity toward COLO-26, murine colon carcinoma cell line; type: cell-based; conditions: mouse, COLO-26 (Colon 26) murine colon carcinoma cells; read-out: LD50 (the source's name)
Summary of the method: (§1)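 Colo-26 murine colon carcinoma cells were grown in RPMI 1640 with 10% FCS at 37 °C, 5% CO2, and plated at 5×10^3 cells/well the evening before. After two PBS washes, they took dye at various concentrations in HBSS with 1% FCS at 37 °C. They were then washed, left unirradiated, given growth medium, and kept 24 h. Survival was read by MTT, and LD50 is the 50% kill concentration.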

Colon 26 = test: Effective concentration evaluated in light induced toxicity toward COLO-26, murine colon carcinoma cell line after irradiation with 15 J/cm**2 of 360-800nm light; type: functional, cell-based; conditions: Mus musculus, Colon 26, light or radiation study
Summary of the method: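 Colo-26 cells in RPMI 1640 with 10% FCS are seeded at 5×10^3 cells/well the evening before. Cells are washed with PBS and given dye in HBSS with 1% FCS for 2 h at 37 °C. After a wash, irradiation in PBS with 1% FCS uses filtered 360–800-nm tungsten-halogen light to 15 J cm⁻². Growth medium is added and cells are held 24 h. MTT read-out; EC50 is the concentration giving 50% cell kill.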

[3] = Ratio of LD50 value to that of EC50 value.; type: functional
[4] = Lethal dose evaluated in dark induced toxicity toward COLO-26, murine colon carcinoma cell line; conditions: mouse, COLO-26 (Colon 26) murine colon carcinoma cells; read-out: LD50 (the source's name); summary of the method: as §1

Row | SMILES | logD [1] | CC50 [2] [nM] | EC50 (Colon 26) [nM] | Ratio [3] | CC50 [4] [nM]
1 | CN(C)c1ccc(-c2cc(-c3ccccc3)[te+]c(-c3ccc(N)cc3)c2)cc1 | 1.9 | 600 | – | – | –
2 | Nc1ccc(-c2cc(-c3ccc(N4CCOCC4)cc3)cc(-c3ccc(N4CCOCC4)cc3)[s+]2)cc1 | 1.3 | 66000 | 2000 | 33 | –
3 | Nc1ccc(-c2cc(-c3ccc(N4CCOCC4)cc3)cc(-c3ccc(N)cc3)[te+]2)cc1 | 1.9 | 1400 | – | – | –
4 | CN(C)c1ccc(-c2cc(-c3ccc(N)cc3)[s+]c(-c3ccc(N4CCOCC4)cc3)c2)cc1 | 0.9 | 900 | – | – | –
5 | CN(C)c1ccc(-c2cc(-c3ccc(N(C)C)cc3)[se+]c(-c3ccc(N(C)C)cc3)c2)cc1 | 2.2 | 500 | 300 | 1.7 | –
6 | CN(C)c1ccc(-c2cc(-c3ccc(N)cc3)[te+]c(-c3ccc(N4CCOCC4)cc3)c2)cc1 | 1 | – | – | – | 500
7 | c1cc(N2CCOCC2)ccc1-c1cc(-c2ccc(N3CCOCC3)cc2)[se+]c(-c2ccc(N3CCOCC3)cc2)c1 | 1.2 | 7200 | 800 | 9 | –
8 | Nc1ccc(-c2cc(-c3ccc(N4CCOCC4)cc3)cc(-c3ccc(N)cc3)[s+]2)cc1 | 1.8 | 800 | – | – | –
9 | Nc1ccc(-c2cc(-c3ccccc3)cc(-c3ccc(N4CCOCC4)cc3)[s+]2)cc1 | 1.1 | 1800 | – | – | –
10 | CN(C)c1ccc(-c2cc(-c3ccc(N)cc3)[s+]c(-c3ccc(N)cc3)c2)cc1 | 1.9 | 100 | – | – | –
11 | CN(C)c1ccc(-c2cc(-c3ccccc3)cc(-c3ccc(N)cc3)[se+]2)cc1 | 1.3 | 400 | – | – | –
12 | CN(C)c1ccc(-c2cc(-c3ccc(N)cc3)[te+]c(-c3ccc(N)cc3)c2)cc1 | 2 | 500 | – | – | –
13 | Nc1ccc(-c2cc(-c3ccc(N4CCOCC4)cc3)cc(-c3ccc(N)cc3)[se+]2)cc1 | 1.5 | 3800 | 1200 | 3.2 | –
14 | Nc1ccc(-c2cc(-c3ccc(N4CCOCC4)cc3)cc(-c3ccccc3)[se+]2)cc1 | 1.2 | 6500 | – | – | –
15 | Nc1ccc(-c2cc(-c3ccc(N4CCOCC4)cc3)cc(-c3ccc(N4CCOCC4)cc3)[te+]2)cc1 | 1.6 | 800 | 600 | 1.3 | –
16 | CN(C)c1ccc(-c2cc(-c3ccc(N(C)C)cc3)[s+]c(-c3ccc(N(C)C)cc3)c2)cc1 | 2.2 | 500 | 200 | 2.5 | –
17 | Nc1ccc(-c2cc(-c3ccc(N4CCOCC4)cc3)cc(-c3ccc(N4CCOCC4)cc3)[se+]2)cc1 | 1.2 | 6900 | 1900 | 3.6 | –
18 | Nc1ccc(-c2cc(-c3ccccc3)cc(-c3ccc(N4CCOCC4)cc3)[te+]2)cc1 | 1 | 70 | – | – | –
19 | CN(C)c1ccc(-c2cc(-c3ccc(N)cc3)[se+]c(-c3ccc(N)cc3)c2)cc1 | 1.7 | 1400 | 370 | 3.8 | –
20 | CN(C)c1ccc(-c2cc(-c3ccccc3)[s+]c(-c3ccc(N)cc3)c2)cc1 | 1.3 | 70 | – | – | –
21 | Nc1ccc(-c2cc(-c3ccccc3)cc(-c3ccc(N4CCOCC4)cc3)[se+]2)cc1 | 0.9 | 900 | – | – | –
22 | CN(C)c1ccc(-c2cc(-c3ccc(N)cc3)[se+]c(-c3ccc(N4CCOCC4)cc3)c2)cc1 | 1 | 1500 | 70 | 21 | –
23 | CN(C)c1ccc(-c2cc(-c3ccccc3)[se+]c(-c3ccc(N)cc3)c2)cc1 | 1.2 | 2600 | 200 | 13 | –
